# This is a sample that favours compounds with a hit; in the whole collection about 3.4% have one here.
# Cl transport mod – modulates chloride dependent transport by human KCC2; Q9H2X9; KCC2 cells, thallium flux FluoZin-2 fluorescence; B-score of Tl+ flux slope (higher = more flux/activation; lower = inhibition) at 10 µM; hit rate 2.2% among 190,000; AID 1456;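 active = thallium flux slope and its plate-corrected score both differing from the plate sample mean at a set confidence after two filtering rounds, in either direction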;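 also: slope of fluorescence scaled to starting intensity during 10 to 20 s after thallium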
# Target sequence (Q9H2X9 whole entry, looked up): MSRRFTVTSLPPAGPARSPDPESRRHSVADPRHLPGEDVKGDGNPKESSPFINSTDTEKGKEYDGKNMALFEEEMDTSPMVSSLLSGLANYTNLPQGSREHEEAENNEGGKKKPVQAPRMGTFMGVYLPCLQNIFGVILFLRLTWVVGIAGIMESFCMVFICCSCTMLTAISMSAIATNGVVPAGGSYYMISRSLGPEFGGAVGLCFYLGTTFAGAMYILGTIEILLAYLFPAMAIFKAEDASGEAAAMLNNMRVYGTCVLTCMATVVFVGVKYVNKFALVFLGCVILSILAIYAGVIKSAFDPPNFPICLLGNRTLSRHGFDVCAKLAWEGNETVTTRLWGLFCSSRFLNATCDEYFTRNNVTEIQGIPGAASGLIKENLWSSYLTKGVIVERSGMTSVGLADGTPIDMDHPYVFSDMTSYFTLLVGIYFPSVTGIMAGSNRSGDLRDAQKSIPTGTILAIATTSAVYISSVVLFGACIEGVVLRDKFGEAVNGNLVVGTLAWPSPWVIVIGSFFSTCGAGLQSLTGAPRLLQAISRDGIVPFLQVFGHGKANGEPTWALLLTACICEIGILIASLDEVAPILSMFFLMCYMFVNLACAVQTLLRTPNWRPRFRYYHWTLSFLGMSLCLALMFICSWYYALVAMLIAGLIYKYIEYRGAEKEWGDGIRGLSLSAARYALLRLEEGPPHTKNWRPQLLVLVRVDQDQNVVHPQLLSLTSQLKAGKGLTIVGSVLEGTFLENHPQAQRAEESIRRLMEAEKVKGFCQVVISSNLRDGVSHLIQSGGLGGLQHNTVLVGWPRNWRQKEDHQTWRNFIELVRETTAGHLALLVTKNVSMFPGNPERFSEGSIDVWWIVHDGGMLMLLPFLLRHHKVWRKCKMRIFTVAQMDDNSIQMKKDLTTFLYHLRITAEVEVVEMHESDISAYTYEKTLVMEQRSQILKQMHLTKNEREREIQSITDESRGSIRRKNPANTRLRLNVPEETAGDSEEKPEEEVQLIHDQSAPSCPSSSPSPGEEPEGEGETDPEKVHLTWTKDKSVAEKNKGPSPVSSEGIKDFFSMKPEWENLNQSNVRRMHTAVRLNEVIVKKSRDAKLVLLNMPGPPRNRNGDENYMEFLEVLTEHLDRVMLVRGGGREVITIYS
# MDM2 E3 inh – blocks human Mdm2 ubiquitin ligase activity. cell-based MDM2 ubiquitination luciferase reporter, 2 h; 0 = plate control, 100 = twice control, blank-subtracted. signal enhancement, % at 5 µM. hit rate 0.11% among 210,000. AID 1230;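 active = signal enhancement of 30% or more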;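 also: luminescence tracks abundance of the self-degrading MDM2-luciferase fusion protein; higher signal means inhibition of MDM2 E3 ligase activity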
#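 Assay system: mammalian cells stably expressing self-ubiquitinating, self-degrading MDM2 E3–luciferase fusion. Quantity: 2000 cells in each well. Medium: DMEM culture medium. Compound dosing: single-point 5 µM. Timing: cell settling 4 h, compound treatment 2 h, both 37 °C. Technique: luciferase luminescence. Read-out basis: percent signal gain over controls, blank-subtracted. Benchmarks: plate controls and plate blanks.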
# ROMK primary – modulates human ROMK potassium channel activity | P48048 | Tet-inducible ROMK, thallium flux fluorescence; actives lie on both sides | B-score at 10 µM | hit rate 2% among 130,000 | AID 1918;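 active = signal ratio slope over the read window, or its plate-corrected B-score, at least 3 SD from the plate mean, either direction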;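 also: B-score of the F/F0 ratio slope over 7 to 12 s after thallium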
# p97 ATPase inh – inhibitors of human p97 ATPase; inhibition, % at 8 µM; hit rate 0.42% among 220,000; AID 1481; recombinant p97 ATPase, Kinase-Glo ATP luminescence, 3 h; in the data active = inhibition above about 15%;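 also: 0% = DMSO vehicle and 100% = wells lacking enzyme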
# Redox H2O2 prof – compounds producing H2O2 with reducing agent – biochemical, NIH compound library profiling, artefact control for MLSCN library redox annotation, primary screen; DTT-dependent redox cycling H2O2, phenol red/HRP absorbance; 100% = 100 µM peroxide control, 0% = buffer; activation, % at 10 µM; AID 878; hit rate 0.03% among 200,000;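 active = activation of at least 50% relative to the plate's high and low controls in the primary single-dose screen; inactive = activation below 50%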;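 also: compound incubated with DTT at 0.8 mM final as the reducing agent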
# PKD1 kinase inh – blocks activity of human protein kinase D1; hit rate 0.056% among 200,000; inhibition, % (concentration not given with the values); Q15139; AID 797; PKD1 kinase fluorescence polarization assay; in the data active = inhibition above about 50%
# DTT redox conf – generates H2O2 by DTT-dependent redox cycling, confirmed in dose response; shares compounds with Redox H2O2 prof; phenol red-HRP absorbance; hit rate 40% among 60; EC50, µM;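 active = EC50 under a set limit for hydrogen peroxide production with the reducing agent DTT present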
# KCC2 secondary – KCC2 (human) modulation, secondary assay; AID 1713; hit rate 15% among 3,700; HEK293-KCC2, thallium flux, FluoZin2 fluorescence; active compounds read high; shares compounds with Cl transport mod; normalised thallium flux (F/F0 slope) at 10 µM;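 active = thallium flux slope above the same plate's solvent-only control mean plus 3 SD; inconclusive = the two replicate wells disagree; inactive = no significant difference from solvent-only control wells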
# KCC2 bumet counter – thallium flux despite bumetanide block in KCC2 cells, secondary assay 3 | shares compounds with Cl transport mod | HEK293-KCC2 + bumetanide/ouabain, thallium flux FluoZin2; active compounds read high | normalized thallium flux at 10 µM | hit rate 49% among 3,700 | AID 1714;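 active = thallium entry rate above the same plate's blocked-transporter control wells by more than 3 SD; inconclusive = the two repeat wells disagree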;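 also: raw slope of fluorescence over initial fluorescence between 10 and 20 s after thallium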
# KCC2 secondary2 – confirmation of human KCC2 transport modulators. hit rate 23% among 3,700. shares compounds with Cl transport mod. normalized thallium flux at 10 µM. AID 1715. HEK293-KCC2, thallium flux FluoZin2 fluorescence; actives lie on both sides; F/F0 rise rate, 10–20 s post-thallium;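 active = thallium flux slope more than 3 SD above or below the plate's solvent-only control mean, mostly below; inconclusive = the two repeat wells disagreed; inactive = no significant shift from solvent-only controls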;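 also: raw slope with 0.1% DMSO as baseline and bumetanide as block control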
# HEK293 Tl flux – acts in parental HEK cells, KCC2 counter-screen | hit rate 46% among 3,700 | thallium flux rate (normalised fluorescence) at 10 µM | shares compounds with Cl transport mod | HEK293 parental cells, thallium flux FluoZin2, ouabain; baseline-ratio fluorescence slope, 10–20 s after thallium;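 active = thallium flux rate significantly above the same plate's solvent-only control wells, beyond their mean plus 3 SD; inconclusive = the two replicate wells gave conflicting results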
# KCC2 retest ouab – confirmation of human KCC2 modulators with ouabain | raw Tl+ flux slope (below DMSO = inhibition, above = activation) at 10 µM | AID 1717 | HEK293-KCC2, thallium flux FluoZin2 fluorescence; bidirectional: low = inhibitor, high = activator | shares compounds with Cl transport mod | hit rate 48% among 3,700;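 active = thallium flux slope beyond 3 SD from same-plate DMSO control mean in most replicates, usually higher, sometimes lower; inconclusive = repeat tests gave conflicting results; inactive = no significant difference from controls in most replicates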;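 also: slope of initial-normalized fluorescence between seconds 10 and 20 after thallium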
# HEK293 Tl flux2 – parental HEK flux effect, counter-screen 2. AID 1718. HEK293 parental, thallium flux FluoZin-2 fluorescence slope. hit rate 33% among 3,700. thallium flux slope at 10 µM. shares compounds with Cl transport mod;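 active = thallium flux slope above the same plate's solvent-control mean plus 3 SD in both duplicate wells; inconclusive = duplicate wells that disagreed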;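 also: run without ouabain in cells lacking the KCC2 cotransporter; slope of fluorescence scaled to its starting value between 10 and 20 s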
# p97 confirm – human p97 ATPase inhibition, confirmation; shares compounds with p97 ATPase inh; recombinant p97 ATPase, Kinase-Glo ATP luminescence; inhibition, % at 8 µM; hit rate 44% among 760; AID 1517;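 active = percent inhibition of p97 ATPase above a set limit, the primary screen's mean plus 3 SD, cut at about 15% in these data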;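 also: 0% = DMSO wells and 100% = wells lacking p97 protein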
# The depositor's hits bear a star; ? = inconclusive; · = no result shown.
SMILES,Cl transport mod,MDM2 E3 inh,ROMK primary,p97 ATPase inh,Redox H2O2 prof,PKD1 kinase inh,KCC2 secondary,KCC2 bumet counter,KCC2 secondary2,HEK293 Tl flux,KCC2 retest ouab,HEK293 Tl flux2,others
CCCCCc1ccc(OCCCC[n+]2cccc(C)c2)c(CCCCC)c1,0.78,-48,-2,12,0,2,·,·,·,·,·,·,
O=C(COc1ccc2ccccc2c1)Nc1cccc(C(=O)Nc2ccccc2C(=O)O)c1,-4.7*,-12,0.45,9,-1,-5,?,0.0055,0.024*,?,0.014*,?,
CC1=Nc2ccccc2/C1=C/c1sc(=N)n(-c2nccs2)c1O,-3.6*,-16,·,29*,-4,-1,0.0062,0.00052*,0.02*,0.0049*,0.0097*,0.0071*,p97 confirm=36*
Cc1cc(/N=C/C=C2\N(C)c3ccccc3C2(C)C)n(CCC#N)n1,-3.6*,-22,0.097,0,-1,-4,0.0078,0.0051,0.03,0.0056*,?,0.0096,
COc1cc(-c2c(C#N)c(N)nc(SCc3ccncc3)c2C#N)cc(OC)c1OC,·,-8,-1.2,4,0,-4,0.0085,0.0065,0.029,0.0072,?,?,
O=C(CN(c1ccc2c(c1)OCCO2)S(=O)(=O)c1ccccc1)NCc1ccc(Cl)cc1,-1.8,4,-1.4,-5,0,-8,·,·,·,·,·,·,
CCS(=O)(=O)CCSc1nc2ccccc2s1,-0.65,-10,·,-7,-1,-3,·,·,·,·,·,·,
CCn1c(-c2ccccc2)c(C(=O)CCl)c2ccccc21,-4.3*,-14,-0.57,32*,0,4,0.0055,0.0028*,0.029,0.0049*,0.017*,0.008*,p97 confirm=36*
S=c1nc(Cc2ccc(Cl)cc2)[nH]c2ccccc12,67*,-2,1.3,6,0,-10,0.053*,0.15*,0.044*,0.099*,0.085*,0.043*,
O=[N+]([O-])c1ccccc1/C=N/n1c(C2CCCCC2)n[nH]c1=S,11*,-4,·,-6,0,18,0.0064,0.033*,0.036,0.024*,0.031*,0.019*,
O=C(OCc1ccc([N+](=O)[O-])cc1)c1ccc(N2CCCC2)c([N+](=O)[O-])c1,1.7,-12,·,1,1,-7,·,·,·,·,·,·,
Cc1ccc(C(=O)N2CCN(c3ccccc3)CC2)cc1S(=O)(=O)N1CCCC1,-0.2,-7,·,-1,0,-13,·,·,·,·,·,·,
Cc1csc(N/N=C/c2ccccn2)n1,-0.009,-45,-0.52,-12,0,-5,·,·,·,·,·,·,
CCC(C)n1c(NC(=O)c2ccccc2)c(C#N)c2nc3ccccc3nc21 (centres undefined),·,·,·,27*,63*,-6,·,·,·,·,·,·,DTT redox conf=>50;p97 confirm=4
O=C(Nc1ccncc1)C1(c2ccccc2)CCCC1,·,-12,·,4,0,41,·,·,·,·,·,·,
O=S(=O)(Nc1c(S(=O)(=O)c2ccccc2)c2nc3ccccc3nc2n1C1CCCCC1)c1ccccc1,-4.3*,-19,·,20*,95*,6,0.0083,0.006,0.034,0.0039,?,0.012,DTT redox conf=12*;p97 confirm=-1
Cc1nc2ccccc2c(C)c1C(=O)c1ccccc1,-1.5,-9,-0.79,-4,0,-3,·,·,·,·,·,·,
O=C(COC(=O)CCSc1ccccc1Cl)Nc1ccc(F)cc1F,-1.2,-8,·,-2,1,-2,·,·,·,·,·,·,
COc1ccc(Cl)cc1NC(=O)CC(C)=O,7.3*,4,·,17*,0,5,?,?,0.033,0.0081,0.023,0.011,p97 confirm=9
COC(=O)c1ccc(OC(=O)CCN2C(=O)C3C4c5ccccc5C(c5ccccc54)C3C2=O)cc1 (centres undefined),0.82,-14,·,0,0,2,·,·,·,·,·,·,
CCCn1nc([N+](=O)[O-])c(C(C#N)c2nc3ccccc3s2)c(Cl)c1=O (centres undefined),-6.1*,-33,-0.79,17*,0,-12,0.0067,0.0059*,?,0.0058*,0.011*,0.0081*,p97 confirm=21*
CN(C)S(=O)(=O)c1cccc(NC(=O)c2cc3c(cc2Cl)N2CCCCCC2=NS3(=O)=O)c1,-4.5*,3,-0.82,-1,-1,-10,0.0093,0.0065,0.023*,0.0067,0.014*,0.0091,
O=C(NC1CC1)c1cc2c(s1)-c1ccccc1OC2,·,-17,·,5,-1,-9,0.0071,0.0059,0.035,0.0039,0.017*,0.011,
CCSC1=C(C#N)C2(CCCC2)C(C#N)=C(N)N1,0.6,-2,·,3,-1,-13,·,·,·,·,·,·,
CCc1ccccc1NC(=O)CN(C)C(=O)CSc1nnc(Nc2cccc(C)c2C)s1,-1.3,4,0.22,1,0,-12,·,·,·,·,·,·,
Nc1ccc(Br)c2c1C(=O)c1ccccc1C2=O,-3.8*,-21,·,14,3,9,?,?,0.032,?,0.018,0.011,
COc1ccc2nc(-c3ccco3)c(-c3ccco3)nc2c1,0.39,-18,0.41,7,1,17,·,·,·,·,·,·,
COc1ccc(/C(N)=C/C(=O)C(C)(C)C)cc1,1.1,0,-1,34*,2,-4,·,·,·,·,·,·,p97 confirm=-2
O=c1[nH]c(=O)n(C2CCCO2)cc1F (centres undefined),7.5*,·,·,20*,-1,-11,0.011,0.0064,0.037,0.0039,0.021,0.012,p97 confirm=8
C=CCNC(=S)Nc1cc(Cl)ccc1OC,0.45,10,0.48,2,0,0,·,·,·,·,·,·,

# Screens: PubChem BioAssay, several laboratories
